TNAP inh hiacc – human TNAP enzyme inhibitors, primary screen, biochemical, luminescent, high phosphate acceptor level, uHTS; purified TNAP, CDP-star luminescence, 1 M DEA; 200,000 tested, 0.03% active; inhibition, % at 20 µM; AID 1135, 2008; Alkaline phosphatase, tissue-nonspecific isozyme (Homo sapiens), P05186;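 active = over 50% inhibition of tissue-nonspecific alkaline phosphatase at 20 µM in the single-dose screen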;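 also: plate controls were DMSO wells for no effect and EDTA-quenched wells as full inhibition for full effect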
TNAP act hiacc – TNAP activators at high phosphate acceptor level, primary screen, biochemical, luminescence, uHTS; Alkaline phosphatase, tissue-nonspecific isozyme (Homo sapiens), P05186; purified TNAP, CDP-star luminescence, 1 M DEA, 30 min; active compounds read high; 0 = EDTA background, 1 = DMSO-only activity; activation factor at 20 µM; 200,000 tested, under 10 active;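 active = activation factor at least 2 at 20 µM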
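Control set: EDTA negative control, DMSO positive control / Assay system: human TNAP / Quantity: TNAP 1/800 final / Evaluation: TNAP activation factor scaled between EDTA and DMSO control wells / Measured by: luminescent substrate turnover signal / Compound dosing: one dose, 20 µM / Times: 30 min enzyme reaction at room temperature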
TNAP inh no acc – human TNAP enzyme inhibitors, primary screen, biochemical, luminescent, no phosphate acceptor, uHTS; 200,000 tested, 0.26% active; inhibition, % at 20 µM; Alkaline phosphatase, tissue-nonspecific isozyme (Homo sapiens), P05186; purified TNAP, CDP-star luminescence, 30 min;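 active = tissue-nonspecific alkaline phosphatase inhibition above about 50% at 20 µM in the single-dose screen, limit read from the data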;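 also: 0% = DMSO negative control and 100% = EDTA positive control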
S1P4 ag – S1P4 receptor agonists, primary screen, cell-based; Sphingosine 1-phosphate receptor 4 (Homo sapiens), O95977; AID 1509, 2009; 220,000 tested, 0.35% active; S1P4-expressing cell line, agonist reporter assay; activation, % at 4.98 µM; in the data active = activation above about 11%;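 also: 0% = DMSO vehicle and 100% = reference agonist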
Target sequence (O95977 whole entry, looked up): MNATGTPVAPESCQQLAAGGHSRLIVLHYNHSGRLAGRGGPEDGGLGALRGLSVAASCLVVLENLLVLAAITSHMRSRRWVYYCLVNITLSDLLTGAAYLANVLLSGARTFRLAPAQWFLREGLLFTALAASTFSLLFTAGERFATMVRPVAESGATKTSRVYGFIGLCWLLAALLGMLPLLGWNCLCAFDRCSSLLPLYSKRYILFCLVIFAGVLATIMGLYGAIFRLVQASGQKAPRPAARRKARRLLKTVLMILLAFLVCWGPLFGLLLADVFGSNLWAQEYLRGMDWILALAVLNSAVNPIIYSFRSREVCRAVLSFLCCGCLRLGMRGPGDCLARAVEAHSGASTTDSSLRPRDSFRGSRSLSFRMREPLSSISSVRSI
S1P4 antagonist – S1P4 receptor antagonists, primary screen, cell-based. Sphingosine 1-phosphate receptor 4 (Homo sapiens), O95977. S1P4-expressing cells, antagonist mode, reporter read-out. inhibition, % at 4.98 µM. 220,000 tested, 0.26% active; in the data active = inhibition above about 29%;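 also: 0% = wells stimulated with agonist and 100% = vehicle wells without agonist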
S1P3 antag-1 – S1P3 receptor antagonists, primary screen, cell-based. inhibition, % at 4.98 µM. AID 485, 2006. 170,000 tested, 0.27% active. Sphingosine 1-phosphate receptor 3 (Homo sapiens), Q99500. CHO S1P3 NFAT-BLA reporter, FRET fluorescence, antagonist mode;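 active = inhibition above the plate cutoff, the mean inhibition of test wells on that plate plus 3 SD, cut at about 28% in these data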;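 also: cells challenged with S1P at its EC80 of 0.8 µM; blue over green emission ratio from cleaved BLA substrate after 4 h stimulation; 0% = S1P-stimulated wells and 100% = unstimulated DMSO-only wells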
S1P3 antag-2 – S1P3 receptor antagonists, retest, confirmation, cell-based | 240 tested, 30% active | CHO S1P3 NFAT-BLA reporter, FRET, antagonist mode | shares compounds with S1P3 antag-1 | AID 1429, 2008 | inhibition, % at 4.98 µM;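 active = inhibition above the hit threshold that was computed for the earlier primary screen, cut at about 30% in these data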;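 also: 0% = S1P-stimulated wells and 100% = unstimulated DMSO-only wells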
An asterisk follows results filed as active; . = not tested or not shown. Most compounds without a hit are left out; they make up all but 1.1% or so of the library.

SMILES	TNAP inh hiacc	TNAP act hiacc	TNAP inh no acc	S1P4 ag	S1P4 antagonist	S1P3 antag-1	S1P3 antag-2
CCOC(=O)C1CCCN(S(=O)(=O)c2ccc(S(=O)(=O)N(CC)CC)cc2)C1 (configuration not stated)	-6	1.1	-13	0	12	48*	22
Cc1ccc(NC(=O)C(c2ccccc2)C2CCCC2)cc1 (configuration not stated)	2	1	-13	4	-6	60*	70*
CCS(=O)(=O)N1CCC(C(=O)NCCN2CCOCC2)CC1	3	1	-3	1	6	-26	.
CC(C)CNC(=O)c1cccc(NC(=O)Cc2ccc(Br)cc2)c1	-7	1.1	-16	0	-14	30*	-14
NC(=O)c1c(NC(=O)c2cccs2)sc2c1CCCCCC2	-2	1	1	0	-20	54*	.
CNc1nc(Nc2ccccc2)nc(OCC(F)(F)F)n1	-5	1	-10	-1	-6	39*	-5
COc1ccc(OC)c(Nc2ccc(Nc3cc(OC)ccc3OC)nn2)c1	0	1	-1	0	-1	31*	13
CO/N=C/c1ccc(Oc2ccc(C)cc2)nc1	-5	1.1	-10	-1	5	.	.
Cc1ccc(NS(=O)(=O)c2cc([N+](=O)[O-])ccc2NNC(=S)Nc2cc(C)ccc2C)c(C)c1	41	0.6	22	-1	6	0	.
O=C(Nc1ccc(Br)cc1)C(c1ccccc1)c1ccccc1	-1	1	-12	-1	1	57*	69*
Cc1ccccc1NC(=O)C(c1ccccc1)C1CCCC1 (configuration not stated)	-5	1.1	-10	0	14	4	.
O=C(Nc1ccc(Cl)cc1)Nc1cccc2nsnc12	.	.	.	-1	0	29*	16
O=[N+]([O-])c1ccc(/C=C/C2=NN(c3ccccc3)C(c3ccco3)C2)o1 (configuration not stated)	23	0.8	0	1	-11	38*	9
CN(C)/C=C/C(=C\C(=O)C(F)(F)F)Nc1ccc(C(F)(F)F)cc1	2	1	-6	1	-13	45*	-6
C/C(=N\Nc1ccc([N+](=O)[O-])cc1)c1ccc(O)cc1	32	0.7	31	0	23	34*	27
Cc1ccc(-c2nn(C)c(=O)c3ccccc23)cc1CN1CCCCC1	.	.	.	0	12	-7	.
Cc1[nH]c(=O)[nH]c(=O)c1/C=C/C(=O)O	.	.	.	1	-21	-12	.
COc1ccc(C[C@H]2COC(=O)[C@@H]2Cc2ccc(OC3OC(CO)C(O)C(O)C3O)c(OC)c2)cc1OC (some centres not stated)	-4	1	-4	1	-1	-7	.
COc1ccc2c(=O)c3c(=O)n(CCc4ccccc4)c(C(C)C)nc3oc2c1	.	.	.	1	3	-6	.
N#Cc1c(NC(=O)/C=C/c2ccco2)sc2c1CCCC2	9	0.9	-8	2	2	29*	29*
COc1ccc2cc3cc(C(=O)NCc4cccnc4)oc3nc2c1	-2	1	-7	-1	-8	30*	-3
Oc1ccc(Cl)cc1C1=Nc2ccccc2N=C(c2ccco2)C1	-3	1	-12	2	5	.	.
Cc1ccc(Nc2nc(-c3cccnc3)nc3ccccc23)cc1	.	.	.	1	-4	35*	14
O=C(CNc1n[nH]c(=O)[nH]c1=O)N/N=C/c1cccnc1	-3	1	-8	0	-6	39*	-12
CC1C(c2ccccc2)N(C)C(c2ccccc2)CC1(O)c1ccc(F)cc1 (configuration not stated)	1	1	-10	-3	6	31*	48*
SMILES	TNAP inh hiacc	TNAP act hiacc	TNAP inh no acc	S1P4 ag	S1P4 antagonist	S1P3 antag-1	S1P3 antag-2
CN(Cc1cc2ccccc2[nH]c1=O)C(=O)c1cccs1	0	1	-6	0	-6	-9	.
COc1ccccc1C1CCN(C(=O)c2cnn(-c3ccccc3)c2C)CC1	.	.	.	0	-1	9	.
CCOC(=O)C1(CCCc2ccccc2)CCN(C(=O)C2CCCN(C(N)=O)C2)CC1 (configuration not stated)	-1	1	-7	-1	-6	6	.
Cc1ccc(N=Nc2ccc(C)cc2NC(=O)Nc2ccccc2F)cc1	.	.	.	1	9	1	.
CCN(CC)S(=O)(=O)c1ccc(C)c(NC(=O)CNCCN(C(C)C)C(C)C)c1	-4	1	-7	0	-11	-10	.
Cc1ccc(NC(=O)C(C)c2ccc([N+](=O)[O-])cc2)cc1Cl (configuration not stated)	2	1	-9	0	11	49*	48*
COc1ccc(C(=O)C(CCCCC(CN(C)C)C(=O)c2ccc(OC)cc2)CN(C)C)cc1 (configuration not stated)	-2	1	0	-4	-1	.	.
O=[N+]([O-])c1cccc(-c2noc(-c3ccco3)n2)c1	.	.	.	0	7	-8	.
COc1cc(/C=C2\SC(=O)N(c3ccc(O)cc3)C2=O)cc(OC)c1OC	.	.	.	3	-19	31*	-1
CC1=Nc2ccccc2N=C(NC(=O)c2ccccc2)C1c1ccccc1 (configuration not stated)	-3	1	7	1	3	-9	.
c1ccc(CCNc2ncnc3ccccc23)cc1	-1	1	-11	5	-20	44*	33*
O=C(Nc1ccc2ccccc2c1)C(c1ccccc1)C1CCCC1 (configuration not stated)	-1	1	-33	0	1	55*	66*
CCCCCCCCCn1ccc(=N)cc1	.	.	.	2	-7	30*	3
Cc1ccn2c(C=O)c(-c3ccc(F)cc3)c(C=O)c2c1	4	1	-2	0	-15	9	.
O=C(Nc1sc2c(c1C(=O)O)CCC2)c1cccs1	-4	1	-9	0	-30	-15	.
COc1ccc(-c2cn[nH]c2-c2ccc(OCc3ccc([N+](=O)[O-])cc3)cc2O)cc1OC	.	.	.	0	2	15	.
Cc1ccc(NS(=O)(=O)c2cc(OCC(N)=O)c(C)cc2Cl)cc1C	-2	1	-3	2	-115	.	.
COc1ccc2cc(C(C)=O)c(=O)oc2c1	1	1	-4	0	-23	-7	.

Assay outcomes (PubChem)
